Like-named read-outs stand apart in the source and are kept apart here.
Legend:
[1] = type: in vivo, mice; conditions: male, mouse, plasma, po; for AUC: over 24 h
[2] = type: in vivo, mice; conditions: male, mouse, brain, po; for AUC: over 24 h; for Cmax: n = 6 +/- SEM
[3] = test system: Caco-2 / THP-1 coculture; assay: Transepithelial electrical resistance; type: cell-based, human; conditions: LPS +, TMF + (AHR antagonist); metabolites 250 ng/mL
Summary of the method: (§1)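 Caco-2 grown 18 days on 8 μm transwells to TEER 500 ohm×cm2, set over THP-1 differentiated with PMA (15 nM, 48 h). Pretreatment 24 h with fermented supernatant (50 μL/1 mL) or metabolites (250 ng/mL), with or without AHR antagonist TMF. Challenge with LPS 1 μg/ml, IFN-γ and ATP in both compartments. Read-outs: TEER before and after; kynurenine by chemical assay, % control; IL-1β by ELISA, fold over untreated. n = 4 wells; t-test.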

[4] = test system: Kynurenine; assay: Kynurenine production; type: cell-based, human; conditions: LPS +, metabolites 250 ng/mL
Summary of the method: as §1

[5] = test system: IL-1β; assay: IL-1β production; type: cell-based, human; conditions: LPS +, ELISA, metabolites 250 ng/mL
Summary of the method: as §1

[6] = test system: THP-1 cells; assay: qPCR gene expression in THP-1 cells of the LPS-challenged coculture; type: cell-based, human; conditions: TMF-treated vs. untreated
[7] = biological target: T1, aryl hydrocarbon receptor (AHR) (Homo sapiens, UniProt P35869); type: cell-based; conditions: for dependence of the beneficial / anti-inflammatory activity on AHR signaling: LPS-challenged coculture with AHR antagonist TMF; for anti-inflammatory effects (TEER, cytotoxicity, kynurenine, Il-1β gene expression), correlated to Cyp1a1 mRNA expression: LPS-treated coculture, two concentrations (Table S8)
T1 sequence (P35869 11-848): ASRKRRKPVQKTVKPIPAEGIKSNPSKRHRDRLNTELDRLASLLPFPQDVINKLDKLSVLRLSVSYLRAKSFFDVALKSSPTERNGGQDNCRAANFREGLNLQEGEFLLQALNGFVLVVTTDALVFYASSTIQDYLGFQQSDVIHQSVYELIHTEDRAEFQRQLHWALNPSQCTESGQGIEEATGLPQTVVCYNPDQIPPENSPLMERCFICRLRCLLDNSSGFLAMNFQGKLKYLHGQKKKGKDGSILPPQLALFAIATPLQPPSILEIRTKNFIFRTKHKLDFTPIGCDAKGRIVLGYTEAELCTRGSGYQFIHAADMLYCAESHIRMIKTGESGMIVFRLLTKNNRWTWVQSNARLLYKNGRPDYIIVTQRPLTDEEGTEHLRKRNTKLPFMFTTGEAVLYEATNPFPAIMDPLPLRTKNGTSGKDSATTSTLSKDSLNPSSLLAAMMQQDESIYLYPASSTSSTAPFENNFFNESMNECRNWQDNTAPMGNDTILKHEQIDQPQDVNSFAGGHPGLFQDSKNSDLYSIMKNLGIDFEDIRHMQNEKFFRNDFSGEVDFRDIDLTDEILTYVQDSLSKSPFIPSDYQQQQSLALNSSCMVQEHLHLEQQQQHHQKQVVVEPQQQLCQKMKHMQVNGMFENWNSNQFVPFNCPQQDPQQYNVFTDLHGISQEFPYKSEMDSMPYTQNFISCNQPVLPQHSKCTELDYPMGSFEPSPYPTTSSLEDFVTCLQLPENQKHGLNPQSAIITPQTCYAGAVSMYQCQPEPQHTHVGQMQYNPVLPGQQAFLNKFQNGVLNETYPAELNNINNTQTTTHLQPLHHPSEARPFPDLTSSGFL
Summary of the method: as §1

[8] = TMF −, fold change from untreated controls

| AUC ([1]; Chronic BDPP) [ng·h/mL] | AUC ([1]; Chronic Synbiotic) [ng·h/mL] | Tmax ([1]; Chronic BDPP) [min] | Tmax ([1]; Chronic Synbiotic) [min] | AUC ([2]; Chronic BDPP) [ng·h/mL] | AUC ([2]; Chronic Synbiotic) [ng·h/mL] | Cmax ([2]; Chronic BDPP) [ng/mL] | Cmax ([2]; Chronic Synbiotic) [ng/mL] | Tmax ([2]; Chronic BDPP) [min] | Tmax ([2]; Chronic Synbiotic) [min] | Tlr4 expression in TMF-treated cultures [6] | dependence of the beneficial / anti-inflammatory activity on AHR signaling [7] | Compound | TEER (% Control) [3] [% Control] | Kynurenine (% Change) ([4]; TMF +) | Kynurenine (% Change) ([4]; TMF −) | IL-1β(Fold Change) ([5]; TMF +) | IL-1β(Fold Change) [5, 8] | anti-inflammatory effects (TEER, cytotoxicity, kynurenine, Il-1β gene expression), correlated to Cyp1a1 mRNA expression [7] |
| --- | --- | --- | --- | --- | --- | --- | --- | --- | --- | --- | --- | --- | --- | --- | --- | --- | --- | --- |
| 3.5 | 38.2 | 18 | 30 | 87.2 | 288 | 25.3 ± 9.6 | 23 ± 2.6 | 18 | 60 | – | independent of AHR signaling | O=c1c(O)c(-c2ccc(O)cc2)oc2cc(O)cc(O)c12 [KAMF, Kaempferol] | 75.5 ± 2.1 | 131.7 ± 3.9 | 151.0 ± 3.7 % Change | 10.1 ± 0.7τ Fold Change | 8.4 ± 0.2τ Fold Change | dose-dependent anti-inflammatory effects |
| – | 0.4 | – | 30 | – | 1.14 | – | 0.1 ± 0.09 | – | 30 | – | – | COc1cc(O)c2c(=O)c(O)c(-c3ccc(O)c(O)c3)oc2c1 [7′-MeQUER, Rhamnetin] | 74.5 ± 2.0 | 132.0 ± 13.3 | 119.5 ± 4.3 % Change | 8.1 ± 0.4τ Fold Change | 7.9 ± 0.4τ Fold Change | – |
| 406 | 2170 | 30 | 18 | – | – | – | – | – | – | suppressed | abrogated by TMF | O=C(O)CCc1ccc(O)cc1 [4-HPPA, 3-(4-Hydroxyphenyl)propionic acid] | 72.3 ± 2.0 | 134.3 ± 3.2 | 102.0 ± 2.2τ % Change | 9.1 ± 0.0τ ^** Fold Change | 6.4 ± 0.3τ Fold Change | dose-dependent anti-inflammatory effects |

The remaining lines, values behind:

| Compound | AUC ([1]; Chronic BDPP) [ng·h/mL] | AUC ([1]; Chronic Synbiotic) [ng·h/mL] | Tmax ([1]; Chronic BDPP) [min] | Tmax ([1]; Chronic Synbiotic) [min] | AUC ([2]; Chronic BDPP) [ng·h/mL] | AUC ([2]; Chronic Synbiotic) [ng·h/mL] | Cmax ([2]; Chronic BDPP) [ng/mL] | Cmax ([2]; Chronic Synbiotic) [ng/mL] | Tmax ([2]; Chronic BDPP) [min] | Tmax ([2]; Chronic Synbiotic) [min] | Tlr4 expression in TMF-treated cultures [6] | dependence of the beneficial / anti-inflammatory activity on AHR signaling [7] | TEER (% Control) [3] [% Control] | Kynurenine (% Change) ([4]; TMF +) | Kynurenine (% Change) ([4]; TMF −) | IL-1β(Fold Change) ([5]; TMF +) | IL-1β(Fold Change) [5, 8] | anti-inflammatory effects (TEER, cytotoxicity, kynurenine, Il-1β gene expression), correlated to Cyp1a1 mRNA expression [7] |
| --- | --- | --- | --- | --- | --- | --- | --- | --- | --- | --- | --- | --- | --- | --- | --- | --- | --- | --- |
| COc1cc(-c2oc3cc(O)cc(O)c3c(=O)c2O)ccc1O [3′-MeQUER, Isorhamnetin] | 15.6 | 72.4 | 15 | 30 | 26.9 | 103 | 12.2 ± 6.9 | 28.4 ± 6.3 | 18 | 60 | – | – | 73.4 ± 1.2 | 129.9 ± 13.8 | 102.3 ± 9.6τ % Change | 9.4 ± 0.3τ ^* Fold Change | 6.5 ± 0.4τ Fold Change | – |
| O=C(O)Cc1ccc(O)cc1 [4-HPAA, 4-Hydroxyphenylacetic acid] | 3760 | 4460 | 30 | 18 | 1350 | 1650 | 66.8 ± 4.7 | 108 ± 6.5 | 60 | 60 | suppressed | abrogated by TMF | 70.2 ± 2.0 | 120.7 ± 7.9 | – | 9.8 ± 0.4τ ^** Fold Change | 5.2 ± 0.6τ Fold Change | dose-dependent anti-inflammatory effects |
| O=C(O)/C=C/c1ccc(O)c(O)c1 [CA, Caffeic acid] | 52.8 | 51.4 | 18 | 18 | – | – | – | – | – | – | suppressed | abrogated by TMF | 73.2 ± 0.9 | 144.1 ± 6.4 | 98.6 ± 7.7τ % Change | 10.3 ± 0.3τ ^** Fold Change | 4.0 ± 0.3τ Fold Change | dose-dependent anti-inflammatory effects |
